Consider three molecules from ChEMBL document CHEMBL1641374, “Synthesis of antiproliferative flavones from calycopterin, major flavonoid of Calycopteris floribunda Lamk” (Bioorg Med Chem, 2011).

One experiment deals with HCT-116. The experiment is described as follows: Cytotoxicity against human HCT116 cells after 72 hrs by MTS assay. As to conditions: HCT-116, 72 h. The format is functional, cell-based.
Experiment [1] deals with KB. Kind of experiment: Induction of cell cycle arrest in human KB cells assessed as accumulation at subG1 phase at 50 nM after 48 hrs by propidium iodide staining-based flow cytometry (reference value: 1.2%). The format is functional. In general terms: Flow cytometry measures light scatter and fluorescence of single cells or particles in a stream.
Experiment [2] deals with KB. The experiment is described as follows: Induction of cell cycle arrest in human KB cells assessed as accumulation at S phase at 50 nM after 48 hrs by propidium iodide staining-based flow cytometry (reference value: 18.4%). The format is functional.
In experiment [3] the test system is KB. The experiment is described as follows: Induction of cell cycle arrest in human KB cells assessed as accumulation at G0/G1phase at 50 nM after 24 hrs by propidium iodide staining-based flow cytometry (reference value: 72.9%). It counts as functional.
Experiment [4] deals with HL-60. The experiment is described as follows: Induction of apoptosis in human HL60 cells assessed as viable cells at 50 nM after 48 hrs by annexin-V-PE/7-AAD staining (reference value: 97.4%). The following applies: HL-60, 48 h, read-out: Activity. The format is functional.
Experiment [5] deals with HL-60. The experiment is described as follows: Induction of apoptosis in human HL60 cells assessed as viable cells at 50 nM after24 hrs by annexin-V-PE/7-AAD staining (reference value: 97.2%). It counts as functional. As to conditions: read-out: Activity.
For a further experiment, the system named is MIA PaCa-2. The experiment is described as follows: Cytotoxicity against human MIAPaCa2 cells after 72 hrs by MTS assay. As to conditions: MIA PaCa-2, 72 h. The format is functional, cell-based.
The next experiment relates to K562. Kind of experiment: Cytotoxicity against human K562 cells after 72 hrs by MTS assay. It counts as functional, cell-based. As to conditions: K562, 72 h.
The next experiment deals with A549. Kind of experiment: Cytotoxicity against human A549 cells after 72 hrs by MTS assay. The format is functional, cell-based. As to conditions: A549, 72 h. Background: Tetrazolium assays rely on reduction of a dye to a coloured formazan, in cell work by metabolically active cells.
Another experiment concerns OVCAR-8. The experiment is described as follows: Cytotoxicity against human OVCAR8 cells after 72 hrs by MTS assay. It counts as functional, cell-based. As to conditions: OVCAR-8, 72 h.
Experiment [6] relates to HL-60. Kind of experiment: Induction of apoptosis in human HL60 cells assessed as induction of caspase 3/7 activation at 100 nM relative to control. It counts as functional. A digest of the protocol:
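HL60 cells (20,000/well) were treated 24 and 48 h with compounds in DMSO. Vehicle and doxorubicine served as controls. Fluorescence (ex 360/em 465 nm) was followed over 3 h.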

In experiment [7] the test system is KB. Kind of experiment: Cytotoxicity against human KB cells at 10^-6 M after 72 hrs by MTS assay. The format is functional. A digest of the protocol:
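KB cells in D-MEM with 10% FCS were seeded at 600 cells/well and dosed 24 h later with flavone at 10^-6 M in DMSO. Controls received DMSO at 1% final. After 72 h, MTS was added for 3 h at 37 °C and A490 read in triplicate. Growth inhibition (%) = (1 − OD treated/OD control)×100.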

Experiment [8] concerns KB. Kind of experiment: Induction of cell cycle arrest in human KB cells assessed as accumulation at G0/G1phase at 50 nM after 48 hrs by propidium iodide staining-based flow cytometry (reference value: 66.6%). The format is functional.
Experiment [9] can be described thus: Cytotoxicity against human HL60R cells after 72 hrs by MTS assay. It counts as functional, cell-based. As to conditions: HL-60, 72 h.
Experiment [10] has as its system HL-60. The experiment is described as follows: Cytotoxicity against human HL60 cells after 72 hrs by MTS assay. It counts as functional, cell-based. As to conditions: HL-60, 72 h.
Experiment [11] deals with HL-60. Kind of experiment: Induction of apoptosis in human HL60 cells assessed as early apoptosis cells at 50 nM after24 hrs by annexin-V-PE/7-AAD staining (reference value: 2.6%). It counts as functional.
Experiment [12] is described as follows: Cytotoxicity against human MCF7/R cells after 72 hrs by MTS assay. It counts as functional, cell-based. As to conditions: MCF7R.
For another experiment, the system named is HCT-15. Kind of experiment: Cytotoxicity against human HCT15 cells after 72 hrs by MTS assay. It counts as functional, cell-based. As to conditions: HCT-15, 72 h.
For experiment [13], the system named is KB. Kind of experiment: Induction of cell cycle arrest in human KB cells assessed as accumulation at G2/M phase at 50 nM after 48 hrs by propidium iodide staining-based flow cytometry (reference value: 13.8%). The format is functional.
Experiment [14] in a line: Inhibition of sheep brain tubulin polymerization at 2x10'-5 M after 5 mins. The arrangement: species or system Ovis aries. A digest of the protocol:
(§1)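 Sheep brain microtubule proteins were purified by two assembly/disassembly cycles (37 °C/0 °C) in 100 mM MES pH 6.6, 1 mM EGTA, 0.5 mM MgCl2. Polymerization rate was followed by turbidity at 350 nm, with deoxypodophyllotoxin as reference. Compounds were tested at ~2×10^-5 M for % inhibition, with IC50 determined for selected compounds.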

Experiment [15] relates to KB. The experiment is described as follows: Induction of cell cycle arrest in human KB cells assessed as accumulation at G2/M phase at 50 nM after 24 hrs by propidium iodide staining-based flow cytometry (reference value: 19.6%). The format is functional.
Experiment [16] deals with KB. The experiment is described as follows: Induction of cell cycle arrest in human KB cells assessed as accumulation at S phase at 50 nM after 24 hrs by propidium iodide staining-based flow cytometry (reference value: 6.9%). It counts as functional.
Another experiment concerns HepG2. Kind of experiment: Cytotoxicity against human HepG2 cells after 72 hrs by MTS assay. The format is functional, cell-based. The following applies: HepG2, 72 h.
The subject of another experiment is SK-OV-3. Kind of experiment: Cytotoxicity against human SKOV3 cells after 72 hrs by MTS assay. It counts as functional, cell-based. The following applies: SK-OV-3, 72 h.
Experiment [17] concerns HL-60. Kind of experiment: Induction of apoptosis in human HL60 cells assessed as late apoptosis cells at 50 nM after 48 hrs by annexin-V-PE/7-AAD staining (reference value: 0.1%). It counts as functional.
The test system of the next experiment is HT-29. Kind of experiment: Cytotoxicity against human HT-29 cells after 72 hrs by MTS assay. The format is functional, cell-based. As to conditions: HT-29, 72 h.
Experiment [18] concerns KB. The experiment is described as follows: Induction of cell cycle arrest in human KB cells assessed as accumulation at subG1 phase at 50 nM after 24 hrs by propidium iodide staining-based flow cytometry (reference value: 0.7%). It counts as functional.
The subject of a further experiment is SF-268. Kind of experiment: Cytotoxicity against human SF268 cells after 72 hrs by MTS assay. It counts as functional, cell-based. The following applies: SF-268, 72 h.
The next experiment concerns PC-3. Kind of experiment: Cytotoxicity against human PC3 cells after 72 hrs by MTS assay. As to conditions: PC-3, 72 h. It counts as functional, cell-based.
Experiment [19] has as its system HL-60. The experiment is described as follows: Induction of apoptosis in human HL60 cells assessed as late apoptosis cells at 50 nM after24 hrs by annexin-V-PE/7-AAD staining (reference value: 0.2%). The format is functional.
The species named for a further experiment is Ovis aries. The experiment is described as follows: Inhibition of sheep brain tubulin polymerization after 5 mins. Summed up:
as §1

Experiment [20] has as its system HL-60. Kind of experiment: Induction of apoptosis in human HL60 cells assessed as viable cells at 200 nM after24 hrs by annexin-V-PE/7-AAD staining (reference value: 97.2%). It counts as functional. As to conditions: read-out: Activity.
The test system of experiment [21] is HL-60. Kind of experiment: Induction of apoptosis in human HL60 cells assessed as early apoptosis cells at 200 nM after 48 hrs by annexin-V-PE/7-AAD staining (reference value: 2.5%). It counts as functional.
The test system of experiment [22] is HL-60. Kind of experiment: Induction of apoptosis in human HL60 cells assessed as late apoptosis cells at 200 nM after24 hrs by annexin-V-PE/7-AAD staining (reference value: 0.2%). It counts as functional.
Experiment [23] concerns HL-60. The experiment is described as follows: Induction of apoptosis in human HL60 cells assessed as viable cells at 200 nM after 48 hrs by annexin-V-PE/7-AAD staining (reference value: 97.4%). The format is functional. As to conditions: HL-60, 48 h, read-out: Activity.
Experiment [24] concerns HL-60. Kind of experiment: Induction of apoptosis in human HL60 cells assessed as late apoptosis cells at 200 nM after 48 hrs by annexin-V-PE/7-AAD staining (reference value: 0.1%). The format is functional.
The test system of experiment [25] is HL-60. Kind of experiment: Induction of apoptosis in human HL60 cells assessed as early apoptosis cells at 200 nM after24 hrs by annexin-V-PE/7-AAD staining (reference value: 2.6%). It counts as functional.
For experiment [26], the system named is KB. Kind of experiment: Induction of cell cycle arrest in human KB cells assessed as accumulation at S phase at 20 nM after 24 hrs by propidium iodide staining-based flow cytometry (reference value: 6.9%). The format is functional.
Experiment [27] concerns KB. The experiment is described as follows: Induction of cell cycle arrest in human KB cells assessed as accumulation at subG1 phase at 20 nM after 48 hrs by propidium iodide staining-based flow cytometry (reference value: 1.2%). It counts as functional.
Experiment [28] relates to KB. Kind of experiment: Induction of cell cycle arrest in human KB cells assessed as accumulation at G2/M phase at 20 nM after 24 hrs by propidium iodide staining-based flow cytometry (reference value: 19.6%). The format is functional.
In experiment [29] the test system is KB. Kind of experiment: Induction of cell cycle arrest in human KB cells assessed as accumulation at G2/M phase at 20 nM after 48 hrs by propidium iodide staining-based flow cytometry (reference value: 13.8%). The format is functional.
Experiment [30] deals with KB. Kind of experiment: Induction of cell cycle arrest in human KB cells assessed as accumulation at S phase at 20 nM after 48 hrs by propidium iodide staining-based flow cytometry (reference value: 18.4%). The format is functional.
Experiment [31] deals with KB. Kind of experiment: Induction of cell cycle arrest in human KB cells assessed as accumulation at G0/G1phase at 20 nM after 48 hrs by propidium iodide staining-based flow cytometry (reference value: 66.6%). It counts as functional.
Experiment [32] relates to KB. Kind of experiment: Induction of cell cycle arrest in human KB cells assessed as accumulation at G0/G1phase at 20 nM after 24 hrs by propidium iodide staining-based flow cytometry (reference value: 72.9%). The format is functional.
The subject of experiment [33] is KB. The experiment is described as follows: Induction of cell cycle arrest in human KB cells assessed as accumulation at subG1 phase at 20 nM after 24 hrs by propidium iodide staining-based flow cytometry (reference value: 0.7%). The format is functional.

For orientation: pIC50 means −log10 of the IC50, conventionally taken in molar units. A lower pIC50 goes with a high IC50. A word on the inhibition: it is the drop in the measured response relative to a control, in per cent. Low readings indicate a response near the control, high ones a response far below the control.

pIC50: −log10 of the molar value.

Consider `COc1ccc(-c2oc3c(OC)c(OC)c(OC)c(O)c3c(=O)c2OC)cc1O`, for which the pIC50 was 7.64 with HCT-116; 7.92 in the experiment with MIA PaCa-2; 8.15 in the experiment on K562; 7.24 with A549; 7.40 with OVCAR-8; 8.30 in [9]. Besides, the negative-log IC50 (pIC50) is 7.44 in the experiment with HL-60 [10]; 7.77 in [12]; 7.85 in the experiment on HCT-15; 5.05 in [14]; 6.76 in the experiment on HepG2; 7.66 with SK-OV-3. In addition, the pIC50 in the experiment on HT-29 was 5.50; in the experiment on SF-268, 6.73; with PC-3, below 6.00. The Activity is 22.2% in the experiment on KB [1]; 38.6% with KB [2]; 21.3% with KB [3]; 96% in the experiment on KB [7]; 27.4% in the experiment with KB [8]; 26.7% in the experiment with HL-60 [11]. Further, the Activity in the experiment on KB [13] was 11.8%; in the experiment on KB [15] it was 45.3%; in the experiment with KB [16] it was 18.5%; in the experiment on HL-60 [17] it was 7.2%; with KB [18], 14.9%; with HL-60 [19], 0.8%. In addition, the values for the viability at 0.05 µM in the experiment on HL-60 [4] and in the experiment with HL-60 [5] were 30.8% and 72.4%, respectively. For the same molecule, in the experiment with HL-60 [6], the “fold change (FC)” value amounted to 5.7. Moreover, the inhibition in the experiment listed under Ovis aries was determined as 3%.
`COc1cccc2c1C(=O)c1c(O)c3c(c(O)c1C2=O)C[C@@](O)(C(=O)CO)C[C@@H]3O[C@H]1C[C@H](N)[C@H](O)[C@H](C)O1` [DOXORUBICIN]: the viability at 0.2 µM was determined as 52.8% with HL-60 [20] and 5.2% with HL-60 [23]. Further, the Activity is on record as 89.2% with HL-60 [21], 1.2% in the experiment on HL-60 [22], 5.6% in the experiment on HL-60 [24] and 45.9% with HL-60 [25].
`COc1ccc(/C=C\c2cc(OC)c(OC)c(OC)c2)cc1O` [COMBRETASTATIN A4]: the Activity in the experiment with KB [26] came out at 26.7%; with KB [27], 43.5%; in the experiment on KB [28], 50.1%; in the experiment on KB [29] it was 0.8%; in the experiment with KB [30] it was 44%; in the experiment with KB [31] it was 27.4%. Further, the Activity in the experiment with KB [32] is 9.5%; in the experiment with KB [33], 13.8%.
